What was measured:
Format in all cases: ADME
Cytochrome P450 1A2 [1] = target: T1, Cytochrome P450 1A2 (Homo sapiens, UniProt P05177); test: Activity of human CYP1A2 expressed in microsomes isolated from baculovirus infected insect cell assessed as enzyme-mediated compound formation treated with [14C]-rivoglitazone at 20 uM after 2 hrs by radio-HPLC/LC-MS/MS analysis in presence of NADPH-generating system
T1 sequence (P05177 whole entry): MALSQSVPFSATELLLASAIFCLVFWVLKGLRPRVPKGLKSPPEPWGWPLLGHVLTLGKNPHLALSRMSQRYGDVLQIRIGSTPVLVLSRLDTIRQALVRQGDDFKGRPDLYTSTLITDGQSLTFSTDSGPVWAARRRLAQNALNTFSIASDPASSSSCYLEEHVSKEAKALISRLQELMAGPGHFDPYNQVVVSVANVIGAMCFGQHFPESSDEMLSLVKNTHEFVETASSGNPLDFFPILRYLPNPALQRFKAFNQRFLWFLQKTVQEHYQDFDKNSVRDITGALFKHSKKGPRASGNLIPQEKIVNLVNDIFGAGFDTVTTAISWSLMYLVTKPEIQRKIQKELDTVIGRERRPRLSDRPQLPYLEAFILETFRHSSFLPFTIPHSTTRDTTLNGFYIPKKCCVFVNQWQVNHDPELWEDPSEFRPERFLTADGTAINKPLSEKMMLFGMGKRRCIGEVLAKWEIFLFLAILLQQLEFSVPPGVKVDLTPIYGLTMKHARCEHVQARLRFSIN
Procedure, shortened: (§1)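 Baculovirus/insect-cell microsomes expressing single human CYPs, 1 mg/ml protein, with 50 mM potassium phosphate (pH 7.4) or 100 mM Tris-HCl (pH 7.5). NADPH-generating system: 2 mM NADP⁺, 20 mM glucose 6-phosphate, 2 units/ml G6PDH, 10 mM MgCl₂. [¹⁴C]rivoglitazone at 20 μM, 2 h at 37°C with shaking. Control used insect-cell control supersomes. Stopped with acetonitrile; supernatant concentrated under nitrogen; metabolites analysed by radio-HPLC, LC-MS and LC-MS/MS.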

[2] = target: T2, UDP-glucuronosyltransferase 1A4 (Homo sapiens, UniProt P22310); test: Activity of human UGT1A4 expressed in microsomes isolated from baculovirus infected insect cell assessed as enzyme-mediated 2-mercapto-3-(4-((6-methoxy-1-methyl-1H-benzo[d]imidazol-2-yl)methoxy)phenyl)propanoic acid formation at 20 uM after 4 hrs by radio-HPLC/LC-MS/MS analysis in presence of UDPGA
T2 sequence (P22310 whole entry): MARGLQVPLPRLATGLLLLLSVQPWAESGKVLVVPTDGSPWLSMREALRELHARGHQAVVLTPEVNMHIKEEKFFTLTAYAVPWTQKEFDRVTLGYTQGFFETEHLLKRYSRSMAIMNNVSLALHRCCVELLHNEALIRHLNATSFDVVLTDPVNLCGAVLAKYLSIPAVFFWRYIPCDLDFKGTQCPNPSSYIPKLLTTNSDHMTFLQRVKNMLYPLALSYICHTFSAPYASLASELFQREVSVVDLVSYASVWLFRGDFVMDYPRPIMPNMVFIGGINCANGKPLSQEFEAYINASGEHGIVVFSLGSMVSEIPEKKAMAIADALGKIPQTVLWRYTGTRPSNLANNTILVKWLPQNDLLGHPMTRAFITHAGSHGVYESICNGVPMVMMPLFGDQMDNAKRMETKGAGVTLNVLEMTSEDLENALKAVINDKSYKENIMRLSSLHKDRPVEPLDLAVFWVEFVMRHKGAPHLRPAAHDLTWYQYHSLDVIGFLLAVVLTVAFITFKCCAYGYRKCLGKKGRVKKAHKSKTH

Cytochrome P450 1A2 [3] = target: T1, Cytochrome P450 1A2; test: Activity of human CYP1A2 expressed in microsomes isolated from baculovirus infected insect cell assessed as enzyme-mediated (2S,3S,4S,5R,6R)-6-((1-carboxy-2-(4-((6-methoxy-1-methyl-1H-benzo[d]imidazol-2-yl)methoxy)phenyl)ethylthio)carbonylamino)-3,4,5-trihydroxytetrahydro-2H-pyran-2-carboxylic acid formation at 20 uM after 2 hrs by radio-HPLC/LC-MS/MS analysis in presence of NADPH-generating system/SAM
Cytochrome P450 2C8 = target: T3, Cytochrome P450 2C8 (Homo sapiens, UniProt P10632); test: Activity of human CYP2C8 expressed in microsomes isolated from baculovirus infected insect cell assessed as enzyme-mediated 5-(4-((6-hydroxy-1-methyl-1H-benzo[d]imidazol-2-yl)methoxy)benzyl)thiazolidine-2,4-dione formation at 20 uM after 2 hrs by radio-HPLC/LC-MS/MS analysis in presence of NADPH-generating system and NADPH-generating system/SAM; procedure, shortened: as §1
T3 sequence (P10632 whole entry): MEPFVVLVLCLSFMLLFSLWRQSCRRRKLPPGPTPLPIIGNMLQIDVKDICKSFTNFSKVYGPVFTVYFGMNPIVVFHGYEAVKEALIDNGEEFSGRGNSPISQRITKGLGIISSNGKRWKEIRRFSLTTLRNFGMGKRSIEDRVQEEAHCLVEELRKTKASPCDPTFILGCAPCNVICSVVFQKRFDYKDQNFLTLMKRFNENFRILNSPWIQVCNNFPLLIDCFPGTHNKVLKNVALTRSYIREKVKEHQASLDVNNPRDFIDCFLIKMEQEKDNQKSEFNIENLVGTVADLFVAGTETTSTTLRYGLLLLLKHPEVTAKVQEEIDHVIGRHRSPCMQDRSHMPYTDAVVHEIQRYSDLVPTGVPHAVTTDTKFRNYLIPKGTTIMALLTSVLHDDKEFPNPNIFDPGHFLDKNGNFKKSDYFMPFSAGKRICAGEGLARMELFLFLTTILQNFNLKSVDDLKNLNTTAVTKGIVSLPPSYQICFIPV

Cytochrome P450 1A2 [4] = target: T1, Cytochrome P450 1A2; test: Activity of human CYP1A2 expressed in microsomes isolated from baculovirus infected insect cell assessed as enzyme-mediated 2-hydroxy-3-(4-((6-methoxy-1-methyl-1H-benzo[d]imidazol-2-yl)methoxy)phenyl)propanamide formation at 20 uM after 2 hrs by radio-HPLC/LC-MS/MS analysis in presence of NADPH-generating system and NADPH-generating system/SAM; procedure, shortened: as §1

Compound	Drug metabolism (Cytochrome P450 1A2 [1])	Drug metabolism [2]	Drug metabolism (Cytochrome P450 1A2 [3])	Drug metabolism (Cytochrome P450 2C8)	Drug metabolism (Cytochrome P450 1A2 [4])
COc1ccc2nc(COc3ccc(CC(S)C(=O)O)cc3)n(C)c2c1 (stereo not given)	metabolite_detected				
COc1ccc2nc(COc3ccc(C[14CH]4SC(=O)NC4=O)cc3)n(C)c2c1.Cl (racemic)		metabolite_not_detected	metabolite_not_detected	metabolite_detected	metabolite_detected

Source: ChEMBL document CHEMBL3526048, “In vitro metabolism of rivoglitazone, a novel peroxisome proliferator-activated receptor γ agonist, in rat, monkey, and human liver microsomes and freshly isolated hepatocytes” (Drug Metab Dispos, 2011)
